Data as given in ChEMBL document CHEMBL3272207, “Structure-activity relationship in cinnamamides. 2. Synthesis and pharmacological evaluation of some (E)- and (Z)-N-alkyl-alpha, beta-dimethylcinnamamides substituted on the phenyl group” (J Med Chem, 1977).
Calls of active or inactive are those of the source. The calls are words filed in the database; no cut-off is given here.

Assays:
Mus musculus [1] = assay: Behavioral toxicity in albino Icem-CET (SPF Caw) mouse assessed as tremors at 25 to 800 mg/kg, po by Irwin's test; format: organism-based; parameters: dose 25-800 mg/kg, route oral; settings: in vivo
Mus musculus [2] = assay: Behavioral toxicity in albino Icem-CET (SPF Caw) mouse assessed as clonic type convulsion at 25 to 800 mg/kg, po by Irwin's test; format: organism-based; parameters: dose 25-800 mg/kg, route oral; settings: in vivo
Mus musculus [3] = assay: Behavioral toxicity in po dosed albino Icem-CET (SPF Caw) mouse assessed as reduction in locomotor activity by Irwin's test; format: organism-based; settings: in vivo
Mus musculus [4] = assay: Behavioral toxicity in po dosed albino Icem-CET (SPF Caw) mouse assessed as positional passivity by Irwin's test; format: organism-based; settings: in vivo
[5] = Behavioral toxicity in po dosed albino Icem-CET (SPF Caw) mouse measured up to 7 days by Irwin's test; format: organism-based; settings: in vivo
Mus musculus [6] = assay: Behavioral toxicity in po dosed albino Icem-CET (SPF Caw) mouse assessed as tremors by Irwin's test; format: organism-based; settings: in vivo
Mus musculus [7] = assay: Anticonvulsant activity in albino Icem-CET (SPF Caw) mouse assessed as inhibition of pentylenetetrazole-induced maximal extensor seizures at 100 mg/kg, po administered 30 mins prior challenge; format: functional, organism-based; parameters: dose 100 mg/kg
Procedure, shortened: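 Single-dose screen at 100 mg/kg by gavage in 0.5% Methocel in fasted male Icem-CET (SPF Caw) mice, 17-22 g. Dosing was 30 min before pentylenetetrazole 130 mg/kg ip, and prevention of maximal extensor seizures was scored.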

Mus musculus [8] = assay: Anticonvulsant activity in po dosed albino Icem-CET (SPF Caw) mouse assessed as inhibition of pentylenetetrazole-induced maximal extensor seizures compound administered 30 mins prior challenge; format: functional
Procedure, shortened: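 Pentylenetetrazole antagonism in male Icem-CET (SPF Caw) mice, 17-22 g, fasted 9 h. Compound in 0.5% Methocel was given by gavage (0.2 ml/10 g) at 4-5 doses, 20 mice per dose, 30 min before pentylenetetrazole 130 mg/kg ip. Prevention of maximal extensor seizures was scored. ED50 was calculated by probit analysis, with fiducial limits at p = 0.05.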

Mus musculus [9] = assay: Behavioral toxicity in albino Icem-CET (SPF Caw) mouse assessed as positional passivity at 25 to 800 mg/kg, po by Irwin's test; format: organism-based; parameters: dose 25-800 mg/kg, route oral; settings: in vivo
Mus musculus [10] = assay: Toxicity in po dosed albino Icem-CET (SPF Caw) mouse assessed as clonic type convulsion by Irwin's test; format: organism-based; settings: in vivo
Procedure, shortened: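 Irwin test in fasted (9 h) male Icem-CET (SPF Caw) mice, 17-22 g. Oral gavage of a 0.5% Methocel suspension at screening doses of 25-800 mg/kg. Clonic-type convulsions were scored as the minimum effective dose.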

Mus musculus [11] = assay: Toxicity in po dosed albino Icem-CET (SPF Caw) mouse assessed as impairment of pinna by Irwin's test; format: organism-based; settings: in vivo
Mus musculus [12] = assay: Toxicity in po dosed albino Icem-CET (SPF Caw) mouse assessed as impairment of corneal reflexes by Irwin's test; format: organism-based, Cornea; settings: in vivo
[13] = Toxicity in po dosed albino Icem-CET (SPF Caw) mouse assessed as mortality measured after 24 to 72 hrs; format: organism-based; settings: in vivo
Mus musculus [14] = assay: Behavioral toxicity in albino Icem-CET (SPF Caw) mouse assessed as twitches at 200 to 800 mg/kg, po measured after 90 mins by Irwin's test; format: organism-based; parameters: dose 200-800 mg/kg, route oral; settings: in vivo, 1.5 h
Mus musculus [15] = assay: Behavioral toxicity in albino Icem-CET (SPF Caw) mouse assessed as tremor at 200 to 800 mg/kg, po measured after 90 mins by Irwin's test; format: organism-based; parameters: dose 200-800 mg/kg, route oral; settings: in vivo, 1.5 h
Mus musculus [16] = assay: Toxicity in albino Icem-CET (SPF Caw) mouse assessed as clonic type convulsion at 200 to 800 mg/kg, po measured after 90 mins by Irwin's test; format: organism-based; parameters: dose 200-800 mg/kg, route oral; settings: in vivo, 1.5 h
Mus musculus [17] = assay: Behavioral toxicity in albino Icem-CET (SPF Caw) mouse assessed as positional passivity at 25 to 800 mg/kg, po measured up to 90 mins by Irwin's test; format: organism-based; parameters: dose 25-800 mg/kg, route oral; settings: in vivo, 1.5 h
Mus musculus [18] = assay: Behavioral toxicity in po dosed albino Icem-CET (SPF Caw) mouse assessed as excitement at 25 to 100 mg/kg, po measured up to 30 mins post dose by Irwin's test; format: organism-based; parameters: dose 25-100 mg/kg, route oral; settings: in vivo, 0.5 h

SMILES	ED50 (Mus musculus [3]) [mg/kg]	ED50 (Mus musculus [4]) [mg/kg]	LD50 at 168 h [5] [mg/kg]	ED50 (Mus musculus [6]) [mg/kg]	Activity (Mus musculus [7])	ED50 (Mus musculus [8]) [mg/kg]	other results
C/C(C(=O)NC1CC1)=C(\C)c1ccc(Br)cc1	300	450	600	–	–	–	Activity (Mus musculus [1]): Non-toxic; Activity (Mus musculus [2]): Non-toxic
COc1cc(/C(C)=C(\C)C(=O)NC2CC2)cc(OC)c1OC	320	> 800	> 800	> 800	inactive	–	–
C=CCNC(=O)/C(C)=C(\C)c1ccc(OC)cc1	200	300	> 800	300	inactive	–	–
C=CCNC(=O)/C(C)=C(\C)c1ccccc1	130	300	550	250	–	–	–
C#CCNC(=O)/C(C)=C(\C)c1ccccc1	150	400	300	150	–	45.3	–
C#CCNC(=O)/C(C)=C(\C)c1cc(OC)c(OC)c(OC)c1	160	300	500	150	–	53.1	–
C/C(C(=O)NC1CC1)=C(/C)c1ccccc1	100	250	500	150	–	–	–
C/C(C(=O)NC1CC1)=C(\C)c1ccccc1	400	–	600	300	inactive	–	Activity (Mus musculus [9]): Non-toxic; MED (Mus musculus [10]): 400 mg/kg
C/C(C(=O)NC1CC1)=C(\C)c1ccc(C)cc1	280	500	> 800	–	inactive	–	Activity (Mus musculus [1]): Non-toxic; Activity (Mus musculus [2]): Non-toxic
C=CCNC(=O)/C(C)=C(\C)c1ccc(Cl)cc1	70	90	300	70	–	–	–
C/C(C(=O)NC1CC1)=C(/C)c1ccc(Cl)cc1	350	> 800	300	150	–	–	–
C#CCNC(=O)/C(C)=C(\C)c1ccc(Br)cc1	180	500	300	150	–	18.4	–
COc1ccc(/C(C)=C(/C)C(=O)NC2CC2)cc1	300	–	450	300	inactive	–	Activity (Mus musculus [9]): Non-toxic; MED (Mus musculus [10]): 400 mg/kg
C#CCNC(=O)/C(C)=C(\C)c1ccc(OC)cc1	150	400	> 800	150	–	112	–
C=CCNC(=O)/C(C)=C(\C)c1ccc(Br)cc1	120	500	600	500	–	33.7	–
C/C(C(=O)NC1CC1)=C(/C)c1ccc(F)cc1	110	200	300	70	–	25	Activity (Mus musculus [11]): Toxic; Activity (Mus musculus [12]): Toxic
C#CCNC(=O)/C(C)=C(\C)c1ccc(Cl)cc1	60	400	–	200	–	–	LD50 [13]: 140 mg/kg

SMILES	ED50 (Mus musculus [3]) [mg/kg]	ED50 (Mus musculus [4]) [mg/kg]	LD50 at 168 h [5] [mg/kg]	ED50 (Mus musculus [6]) [mg/kg]	Activity (Mus musculus [7])	ED50 (Mus musculus [8]) [mg/kg]	other results
C=CCNC(=O)/C(C)=C(/C)c1ccc(Br)cc1	400	–	600	–	inactive	–	Activity (Mus musculus [9]): Non-toxic; Activity (Mus musculus [1]): Non-toxic; Activity (Mus musculus [2]): Non-toxic
C=CCNC(=O)/C(C)=C(/C)c1ccccc1	550	–	600	400	inactive	–	Activity (Mus musculus [9]): Non-toxic; MED (Mus musculus [10]): 400 mg/kg
C=CCNC(=O)/C(C)=C(/C)c1ccc(C)cc1	280	–	> 800	400	inactive	–	Activity (Mus musculus [9]): Non-toxic; MED (Mus musculus [10]): 400 mg/kg
C=CCNC(=O)/C(C)=C(/C)c1ccc(Cl)cc1	180	280	600	400	inactive	–	MED (Mus musculus [10]): 400 mg/kg
C/C(C(=O)NC1CC1)=C(\C)c1ccc(Cl)cc1	170	–	450	600	–	–	Activity (Mus musculus [9]): Non-toxic; Activity (Mus musculus [2]): Non-toxic
C#CCNC(=O)/C(C)=C(\C)c1ccc(F)cc1	100	200	240	100	–	22.8	Activity (Mus musculus [11]): Toxic; Activity (Mus musculus [12]): Toxic
C/C(C(=O)NC1CC1)=C(/C)c1ccc(C)cc1	110	300	> 800	150	inactive	–	–
C/C(C(=O)NC1CC1)=C(/C)c1ccc(Br)cc1	100	600	–	130	–	8.2	LD50 [13]: 200 mg/kg
C#CCNC(=O)/C(C)=C(\C)c1ccc(C)cc1	120	200	> 800	150	–	86.4	–
C=CCNC(=O)/C(C)=C(\C)c1cc(OC)c(OC)c(OC)c1	110	280	600	190	inactive	–	–
O=C1NC(=O)C(c2ccccc2)(c2ccccc2)N1 [PHENYTOIN]	150	–	–	250	–	–	Activity (Mus musculus [14]): Non-toxic; Activity (Mus musculus [15]): Non-toxic; Activity (Mus musculus [16]): Non-toxic; Activity (Mus musculus [17]): Non-toxic
C=CCNC(=O)/C(C)=C(\C)c1ccc(F)cc1	70	150	400	130	–	40.2	Activity (Mus musculus [11]): Toxic; Activity (Mus musculus [12]): Toxic
COc1ccc(/C(C)=C(\C)C(=O)NC2CC2)cc1	250	300	> 800	250	inactive	–	–
CCC1(c2ccccc2)C(=O)N=C([O-])NC1=O.[Na+] (stereo not drawn) [PHENOBARBITAL SODIUM]	180	180	290	110	–	–	Activity (Mus musculus [18]): Toxic
C=CCNC(=O)/C(C)=C(/C)c1ccc(OC)cc1	280	–	400	400	inactive	–	Activity (Mus musculus [9]): Non-toxic; MED (Mus musculus [10]): 400 mg/kg
C=CCNC(=O)/C(C)=C(\C)c1ccc(C)cc1	100	170	600	150	–	78	–
C=CCNC(=O)/C(C)=C(/C)c1ccc(F)cc1	270	300	400	250	inactive	–	MED (Mus musculus [10]): 800 mg/kg; Activity (Mus musculus [11]): Toxic; Activity (Mus musculus [12]): Toxic
